Results: ChEMBL document CHEMBL1122149, “Beta-carbolines: synthesis and neurochemical and pharmacological actions on brain benzodiazepine receptors” (J Med Chem, 1982)

Experiments:
[1] = molecular target: GABA-A receptor; anion channel; experiment: In vitro inhibition of [3H]diazepam binding to benzodiazepine receptor in rat cerebral cortical membrane; type: cell membranes
[2] = molecular target: T1, GABA-A receptor; anion channel (Rattus norvegicus) (UniProt O09028+P15431+P18506+P18508+P19969+P20236+P23574+P23576+P28471+P28473+P30191+P62813+P63079+P63138+Q91ZM7+Q9ES14); experiment: Hill coefficient for inhibition of ~2 nM [3H]diazepam binding to GABA-A benzodiazepine receptor of rat cerebral cortical membrane
In short: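 Rat cerebral cortex tissue was homogenized in 100 volumes of 50 mM Tris-HCl pH 7.4 and washed three times by centrifugation at 20000g. […] Hill coefficients came from least mean squares regression of the inhibition curves.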

[3] = molecular target: T1, GABA-A receptor; anion channel (Rattus norvegicus)

| Structure (SMILES) | Ki [1] [µM] | Hill coefficient [2] | Hill coefficient [3] |
| --- | --- | --- | --- |
| COC(=O)C1Cc2c([nH]c3ccccc23)C(c2ccccc2)N1 (stereo in doubt; 60) | 174 |  |  |
| COC(=O)C1Cc2c([nH]c3ccccc23)C(C)N1 (configuration not stated) | > 50 |  |  |
| COc1ccc2[nH]c3c(c2c1)C=CNC3 | > 500 |  |  |
| COC(=O)c1cc2ccccc2cn1 | 13.2 |  |  |
| OCc1cc2c3ccccc3nc-2c[nH]1 | 1.47 | 0.93 |  |
| O=Cc1cc2c3ccccc3nc-2c[nH]1 | 0.0623 | 0.93 |  |
| O=Cc1cccnc1 [NICOTINALDEHYDE] | > 100 |  |  |
| COC(=O)c1cc2c([nH]c3ccccc32)c(-c2ccccc2)n1 | 3.89 |  |  |
| COC(=O)C1Cc2c([nH]c3ccc(O)cc23)CN1 (configuration not stated) | 0.573 |  |  |
| COC(=O)c1cc2c(cn1)[nH]c1ccc(O)cc12 | 0.00266 |  |  |
| O=Cc1cnc2ccccc2c1 | > 100 |  |  |
| COc1cc2c(cc1OC)CNCC2 | > 100 |  |  |
| CCC1NC(C(=O)OC)Cc2c1[nH]c1ccc(O)cc21 (stereo in doubt; 14a+14b) | 39 |  |  |
| CCC1NC(C(=O)OC)Cc2c1[nH]c1ccc(O)cc21 (stereo in doubt; 14a) | > 100 |  |  |
| O=C(O)c1cnc2ccccc2c1 | > 100 |  |  |
| COC(=O)c1cc2c3ccccc3n(C)c2cn1 | > 50 |  |  |
| COC(=O)C1Cc2c([nH]c3ccccc23)C(c2ccccc2)N1 (stereo in doubt; 49) | 54 |  |  |
| O=Cc1ccccn1 [2-PYRIDINECARBOXALDEHYDE] | > 100 |  |  |
| CCCOC(=O)c1cc2c(cn1)[nH]c1ccccc12 | 0.001 |  |  |
| CC(O)c1cc2c3ccccc3nc-2c[nH]1 (configuration not stated) | 3.16 |  |  |
| COC(=O)c1cnc2ccccc2c1 | > 100 |  |  |
| Oc1ccc2[nH]c3c(c2c1)C=CNC3 | > 100 |  |  |
| COC(=O)C1Cc2c([nH]c3ccccc23)C(CO)N1 (stereo in doubt; 17) | 5 |  |  |

| Structure (SMILES) | Ki [1] [µM] | Hill coefficient [2] | Hill coefficient [3] |
| --- | --- | --- | --- |
| CCc1nc(C(=O)OC)cc2c1[nH]c1ccccc12 | 7.54 |  |  |
| COC(=O)c1cc2c(cn1)[nH]c1ccccc12 [BETA-CCM] | 0.00105 | 0.7 |  |
| CN1C=Cc2c([nH]c3ccccc23)C1 | > 100 |  |  |
| O=C(O)C1Cc2ccccc2CN1 (configuration not stated) | > 100 |  |  |
| CCC1NC(C(=O)OC)Cc2c1[nH]c1ccccc21 (configuration not stated) | > 100 |  |  |
| CC(=O)c1cc2c3ccccc3nc-2c[nH]1 | 0.058 | 0.73 |  |
| Oc1cc2c(cc1O)CNCC2 | > 100 |  |  |
| O=C(O)C1Cc2c([nH]c3ccccc23)C(c2ccccc2)N1 (configuration not stated) | 6.11 |  |  |
| COC(=O)C1Cc2ccccc2CN1 (configuration not stated) | > 100 |  |  |
| CN(C)CCc1c[nH]c2ccccc12 | > 100 |  |  |
| COC(=O)C1=Cc2c([nH]c3ccccc23)C(c2cccnc2)N1 (configuration not stated) | 6.25 |  |  |
| CC(=O)c1ccccn1 | > 100 |  |  |
| C1=Cc2c([nH]c3ccccc23)CN1 | > 100 |  |  |
| COC(=O)C1Cc2c([nH]c3ccccc23)C(CO)N1 (stereo in doubt; 18) | 0.51 |  |  |
| CN(C)CCc1c[nH]c2ccc(O)cc12 [BUFOTENINE] | > 100 |  |  |
| COC(=O)C(Cc1c[nH]c2ccccc12)N(C)C (configuration not stated) | > 100 |  |  |
| COC(=O)C1CC2=C(C(c3ccccc3)N1)N(C)c1ccccc1C2 (configuration not stated) | > 100 |  |  |
| c1ccc2c(c1)[nH]c1cnccc12 [NORHARMANE] | 1.62 |  |  |
| O=C(O)c1cc2c3ccccc3nc-2c[nH]1 | 24 | 0.72 |  |
| Cc1nccc2c1[nH]c1ccccc12 [HARMAN] | 12.4 |  |  |
| CCOC(=O)c1cc2c(cn1)[nH]c1ccccc12 | 0.0011 |  | 0.74 |
| c1ccc2cnccc2c1 [ISOQUINOLINE] | > 100 |  |  |
| CCC1NC(C(=O)OC)=Cc2c1n(C)c1ccccc21 (configuration not stated) | > 100 |  |  |
